Laboratory results published in ChEMBL document CHEMBL2010675, “Discovery of GS-9451: an acid inhibitor of the hepatitis C virus NS3/4A protease” (Bioorg Med Chem Lett, 2012).
≈ marks a conversion by molar mass, not a printed value. Each block holds one molecule with its values, some of them ahead of it.

Experiments:
[1] = test system: Hepatitis C virus; test: Inhibition of Hepatitis C virus genotype 1b NS3/4A protease; set-up: species or system Hepatitis C virus subtype 1b
[2] = test system: Hepatitis C virus; test: Antiviral activity against Hepatitis C virus genotype 1b infected in human Huh cells by luciferase reporter gene based replicon assay; format: functional, organism-based, Hepacivirus hominis
How it was run: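 EC50 from a cell-based assay in Huh-luc cells carrying a subgenomic HCV genotype 1b replicon, with luciferase reporter read-out.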

[3] = Thermodynamic solubility of the compound at pH 7.3; format: physicochemical; settings: buffer, read-out: Therm_solubility
[4] = Thermodynamic solubility of the compound at pH 2.2; format: physicochemical; settings: buffer, read-out: Therm_solubility
[5] = Permeability from apical to basolateral side in human Caco2 cells; format: ADME, cell-based; settings: Caco-2, read-out: permeability
[6] = Permeability from basolateral to apical side in human Caco2 cells; format: ADME, cell-based; settings: Caco-2, read-out: permeability
[7] = Half life in dog at 1 mg/kg, iv; format: ADME, organism-based, Canis lupus familiaris; set-up: dose 1 mg/kg, route intravenous; settings: in vivo
How it was run: (§1)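 Dosed at 1.0 mg/kg iv and 4.0 mg/kg po; plasma drug levels followed to derive iv t1/2, oral AUC, clearance, Vdss and oral bioavailability (F).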

[8] = test system: Canis familiaris; test: AUC in dog at 4 mg/kg, po; format: ADME, organism-based, Canis lupus familiaris, Plasma; set-up: dose 4 mg/kg, route oral; settings: in vivo; how it was run: as §1
[9] = Clearance in dog at 1 mg/kg, iv and 4 mg/kg, po; format: ADME, organism-based, Canis lupus familiaris; settings: in vivo; how it was run: as §1
[10] = Volume of distribution at steady state in dog at 1 mg/kg, iv and 4 mg/kg, po; format: ADME, organism-based, Canis lupus familiaris; settings: in vivo, read-out: Vdss; how it was run: as §1
[11] = Oral bioavailability in dog at 4 mg/kg; format: ADME, organism-based, Canis lupus familiaris; settings: in vivo; how it was run: as §1
[12] = Fraction unbound in human plasma; format: ADME, cell-free
[13] = Half life in human microsomes; format: ADME, Microsome
[14] = Drug excretion in rat bile at 1 mg/kg, iv; format: ADME, organism-based; set-up: dose 1 mg/kg, route intravenous; settings: read-out: Drug excretion
How it was run: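 Bile-duct cannulated rats given drug intravenously; bile collected and the fraction of total dose recovered as parent compound and as glucuronide conjugates measured.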

[15] = Selectivity for hepatitis C virus NS3/4A protease over human cathepsin D
[16] = Selectivity for hepatitis C virus NS3/4A protease over human cathepsin L
[17] = Selectivity for hepatitis C virus NS3/4A protease over human proteinase 3
[18] = Selectivity for hepatitis C virus NS3/4A protease over human leukocyte elastase
[19] = Inhibition of cytochrome P450 up to 25 uM; format: ADME
[20] = target: Voltage-gated inwardly rectifying potassium channel KCNH2 (Homo sapiens, UniProt Q12809); test: Inhibition of human Erg up to 25 uM
Sequence of Voltage-gated inwardly rectifying potassium channel KCNH2 (Q12809 whole entry): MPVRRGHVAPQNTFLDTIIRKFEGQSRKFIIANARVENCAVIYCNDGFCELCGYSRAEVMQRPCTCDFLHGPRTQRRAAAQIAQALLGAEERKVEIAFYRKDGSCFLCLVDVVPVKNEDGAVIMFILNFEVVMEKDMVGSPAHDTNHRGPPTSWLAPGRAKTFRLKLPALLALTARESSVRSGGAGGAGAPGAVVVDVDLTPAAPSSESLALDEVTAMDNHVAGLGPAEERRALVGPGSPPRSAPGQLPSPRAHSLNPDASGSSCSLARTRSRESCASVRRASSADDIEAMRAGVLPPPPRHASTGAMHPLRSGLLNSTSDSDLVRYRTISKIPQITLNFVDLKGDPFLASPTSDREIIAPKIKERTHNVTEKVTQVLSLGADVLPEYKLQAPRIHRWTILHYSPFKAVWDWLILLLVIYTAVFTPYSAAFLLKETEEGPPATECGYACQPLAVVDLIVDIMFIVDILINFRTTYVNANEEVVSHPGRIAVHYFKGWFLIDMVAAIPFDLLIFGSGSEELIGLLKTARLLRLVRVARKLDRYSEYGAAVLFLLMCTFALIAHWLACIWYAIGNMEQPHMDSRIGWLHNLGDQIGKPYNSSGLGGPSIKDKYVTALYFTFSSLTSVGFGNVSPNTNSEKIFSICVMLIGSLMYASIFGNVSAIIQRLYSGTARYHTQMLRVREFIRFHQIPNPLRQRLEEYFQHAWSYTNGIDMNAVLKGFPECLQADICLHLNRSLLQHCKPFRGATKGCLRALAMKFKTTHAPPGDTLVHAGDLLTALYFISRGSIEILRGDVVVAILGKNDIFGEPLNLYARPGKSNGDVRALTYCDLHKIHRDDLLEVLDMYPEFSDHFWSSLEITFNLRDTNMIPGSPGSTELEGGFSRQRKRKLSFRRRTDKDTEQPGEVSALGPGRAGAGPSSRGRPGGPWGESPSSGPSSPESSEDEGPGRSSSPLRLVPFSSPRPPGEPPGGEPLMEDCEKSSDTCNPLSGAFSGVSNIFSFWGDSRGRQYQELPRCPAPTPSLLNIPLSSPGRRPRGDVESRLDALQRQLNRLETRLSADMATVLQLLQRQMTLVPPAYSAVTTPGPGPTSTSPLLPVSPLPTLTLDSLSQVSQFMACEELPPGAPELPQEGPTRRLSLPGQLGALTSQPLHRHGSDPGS

[21] = Inhibition of p-glycoprotein
[22] = target: Multidrug resistance-associated protein 1 (Homo sapiens, UniProt P33527); test: Inhibition of MRP1
Sequence of Multidrug resistance-associated protein 1 (P33527 whole entry): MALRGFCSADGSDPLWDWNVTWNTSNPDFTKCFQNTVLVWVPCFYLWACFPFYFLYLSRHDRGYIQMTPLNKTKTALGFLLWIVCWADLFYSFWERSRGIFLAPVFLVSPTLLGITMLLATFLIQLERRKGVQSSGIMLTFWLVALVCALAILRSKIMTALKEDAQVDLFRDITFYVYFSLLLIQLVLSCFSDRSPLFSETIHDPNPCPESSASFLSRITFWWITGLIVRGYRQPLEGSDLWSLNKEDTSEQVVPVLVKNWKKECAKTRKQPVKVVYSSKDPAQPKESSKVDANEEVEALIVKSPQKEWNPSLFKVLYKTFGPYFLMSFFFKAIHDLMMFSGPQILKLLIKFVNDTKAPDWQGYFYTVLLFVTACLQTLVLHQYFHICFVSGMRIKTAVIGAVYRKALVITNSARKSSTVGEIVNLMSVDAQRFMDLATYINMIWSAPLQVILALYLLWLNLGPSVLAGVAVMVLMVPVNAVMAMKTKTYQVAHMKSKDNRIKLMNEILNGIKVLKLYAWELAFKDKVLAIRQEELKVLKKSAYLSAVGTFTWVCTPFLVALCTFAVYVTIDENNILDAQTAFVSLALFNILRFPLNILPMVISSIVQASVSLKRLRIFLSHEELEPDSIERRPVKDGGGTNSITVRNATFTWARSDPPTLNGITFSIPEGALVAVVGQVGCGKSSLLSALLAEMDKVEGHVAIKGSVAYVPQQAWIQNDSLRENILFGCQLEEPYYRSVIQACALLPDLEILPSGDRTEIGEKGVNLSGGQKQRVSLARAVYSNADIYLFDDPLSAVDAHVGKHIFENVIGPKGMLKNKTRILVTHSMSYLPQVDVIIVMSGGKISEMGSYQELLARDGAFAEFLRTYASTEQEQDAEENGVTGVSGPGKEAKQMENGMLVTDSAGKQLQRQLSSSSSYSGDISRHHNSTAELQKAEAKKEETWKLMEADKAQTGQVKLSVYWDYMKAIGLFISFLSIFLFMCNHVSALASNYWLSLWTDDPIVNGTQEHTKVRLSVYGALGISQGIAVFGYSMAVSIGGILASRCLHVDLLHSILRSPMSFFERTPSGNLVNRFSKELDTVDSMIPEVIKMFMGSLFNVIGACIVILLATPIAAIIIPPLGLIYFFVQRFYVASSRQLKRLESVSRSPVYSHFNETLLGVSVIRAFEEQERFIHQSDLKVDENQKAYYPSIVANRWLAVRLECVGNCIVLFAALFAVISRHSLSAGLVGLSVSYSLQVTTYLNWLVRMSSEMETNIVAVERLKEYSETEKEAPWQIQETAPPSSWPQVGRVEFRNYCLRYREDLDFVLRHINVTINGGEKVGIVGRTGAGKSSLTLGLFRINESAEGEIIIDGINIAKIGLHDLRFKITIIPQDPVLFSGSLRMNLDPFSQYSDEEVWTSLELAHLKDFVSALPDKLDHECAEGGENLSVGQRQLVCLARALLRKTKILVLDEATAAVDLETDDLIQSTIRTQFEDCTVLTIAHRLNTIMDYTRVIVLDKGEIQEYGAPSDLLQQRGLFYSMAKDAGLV

[23] = target: ATP-binding cassette sub-family C member 2 (Homo sapiens, UniProt Q92887); test: Inhibition of MRP2
Sequence of ATP-binding cassette sub-family C member 2 (Q92887 whole entry): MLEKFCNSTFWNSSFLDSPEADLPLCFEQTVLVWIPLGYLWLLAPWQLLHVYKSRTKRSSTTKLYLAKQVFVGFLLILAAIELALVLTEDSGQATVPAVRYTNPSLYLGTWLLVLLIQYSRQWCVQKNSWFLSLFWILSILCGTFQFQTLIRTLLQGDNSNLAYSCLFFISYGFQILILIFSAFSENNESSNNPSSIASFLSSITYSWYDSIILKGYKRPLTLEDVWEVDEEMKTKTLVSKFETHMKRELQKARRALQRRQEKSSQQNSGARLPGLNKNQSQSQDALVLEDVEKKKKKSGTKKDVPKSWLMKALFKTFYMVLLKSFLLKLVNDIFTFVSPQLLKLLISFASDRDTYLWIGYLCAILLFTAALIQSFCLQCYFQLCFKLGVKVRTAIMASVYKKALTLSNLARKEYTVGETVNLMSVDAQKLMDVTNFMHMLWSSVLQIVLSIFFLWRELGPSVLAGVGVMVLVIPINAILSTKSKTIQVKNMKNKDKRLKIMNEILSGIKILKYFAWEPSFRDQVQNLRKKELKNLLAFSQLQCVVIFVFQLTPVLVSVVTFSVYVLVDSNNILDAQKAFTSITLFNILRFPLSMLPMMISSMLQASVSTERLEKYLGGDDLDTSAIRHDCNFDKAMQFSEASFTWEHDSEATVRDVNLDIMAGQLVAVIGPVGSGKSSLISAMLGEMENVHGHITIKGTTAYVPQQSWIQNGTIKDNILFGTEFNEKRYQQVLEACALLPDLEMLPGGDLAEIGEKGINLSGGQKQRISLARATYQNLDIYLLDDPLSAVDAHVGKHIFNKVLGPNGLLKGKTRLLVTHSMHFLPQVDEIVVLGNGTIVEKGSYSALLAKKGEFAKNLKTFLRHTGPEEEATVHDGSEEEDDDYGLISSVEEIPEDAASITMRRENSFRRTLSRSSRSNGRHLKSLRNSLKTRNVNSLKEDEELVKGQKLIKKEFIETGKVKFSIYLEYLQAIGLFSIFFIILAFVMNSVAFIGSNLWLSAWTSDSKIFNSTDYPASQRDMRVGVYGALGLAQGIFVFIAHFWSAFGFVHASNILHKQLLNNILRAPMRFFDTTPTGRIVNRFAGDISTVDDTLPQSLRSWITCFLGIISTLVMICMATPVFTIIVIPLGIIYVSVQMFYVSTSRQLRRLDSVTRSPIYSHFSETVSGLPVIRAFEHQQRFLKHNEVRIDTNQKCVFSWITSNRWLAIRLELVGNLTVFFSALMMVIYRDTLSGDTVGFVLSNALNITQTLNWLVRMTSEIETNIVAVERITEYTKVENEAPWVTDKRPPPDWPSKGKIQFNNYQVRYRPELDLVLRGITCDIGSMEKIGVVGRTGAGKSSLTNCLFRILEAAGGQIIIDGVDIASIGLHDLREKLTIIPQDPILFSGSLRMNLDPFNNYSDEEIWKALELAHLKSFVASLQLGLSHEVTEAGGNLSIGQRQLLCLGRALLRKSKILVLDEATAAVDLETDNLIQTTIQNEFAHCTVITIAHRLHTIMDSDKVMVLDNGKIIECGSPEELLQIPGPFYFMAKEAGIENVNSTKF

[24] = target: T1, Broad substrate specificity ATP-binding cassette transporter ABCG2 (Homo sapiens, UniProt Q9UNQ0); test: Inhibition of BCRP; format: ADME
T1 sequence (Q9UNQ0 whole entry): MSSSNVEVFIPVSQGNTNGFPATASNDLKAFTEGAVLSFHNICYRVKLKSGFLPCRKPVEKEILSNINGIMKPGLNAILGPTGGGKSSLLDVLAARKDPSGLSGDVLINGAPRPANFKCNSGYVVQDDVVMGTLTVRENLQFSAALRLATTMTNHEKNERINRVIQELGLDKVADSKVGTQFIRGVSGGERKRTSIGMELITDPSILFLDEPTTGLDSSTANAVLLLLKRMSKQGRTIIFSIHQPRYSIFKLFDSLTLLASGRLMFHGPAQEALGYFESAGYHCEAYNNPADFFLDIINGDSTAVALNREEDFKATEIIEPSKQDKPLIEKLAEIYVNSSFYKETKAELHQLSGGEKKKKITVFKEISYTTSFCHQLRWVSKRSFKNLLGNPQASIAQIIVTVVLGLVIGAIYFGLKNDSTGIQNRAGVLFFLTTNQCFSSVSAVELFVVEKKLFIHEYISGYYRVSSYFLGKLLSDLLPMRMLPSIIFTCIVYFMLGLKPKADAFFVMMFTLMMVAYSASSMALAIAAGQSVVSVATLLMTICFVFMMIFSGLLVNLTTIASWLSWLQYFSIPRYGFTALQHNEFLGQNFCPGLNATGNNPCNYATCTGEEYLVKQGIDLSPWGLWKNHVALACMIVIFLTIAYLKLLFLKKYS

[25] = test system: Hepatitis C virus; test: Antiviral activity against Hepatitis C virus genotype 1a infected in human assessed as log decrease in viral RNA level at 60 mg, po for 3 days; format: functional, Hepacivirus hominis, subtype 1a
[26] = test system: Hepatitis C virus; test: Antiviral activity against Hepatitis C virus genotype 1a infected in human assessed as log decrease in viral RNA level at 200 mg, po for 3 days; format: functional, Hepacivirus hominis, subtype 1a
[27] = test system: Hepatitis C virus; test: Antiviral activity against Hepatitis C virus genotype 1a infected in human assessed as log decrease in viral RNA level at 400 mg, po for 3 days; format: functional, Hepacivirus hominis, subtype 1a
[28] = Cmax in dog at 4 mg/kg, po; format: ADME, organism-based, Canis lupus familiaris; set-up: dose 4 mg/kg, route oral; settings: in vivo
[29] = Fraction unbound in dog plasma; format: ADME, cell-free, Canis lupus familiaris
[30] = Half life in dog microsomes; format: ADME, Canis lupus familiaris, Microsome
[31] = Half life in rat at 1 mg/kg, iv; format: ADME, organism-based; set-up: dose 1 mg/kg, route intravenous; settings: in vivo
[32] = test system: Rattus norvegicus; test: AUC in rat at 4 mg/kg, po; format: ADME, organism-based, Plasma; set-up: dose 4 mg/kg, route oral; settings: in vivo
[33] = Clearance in rat at 1 mg/kg, iv and 4 mg/kg, po; format: ADME, organism-based; settings: in vivo
[34] = Volume of distribution at steady state in rat at 1 mg/kg, iv and 4 mg/kg, po; format: ADME, organism-based; settings: in vivo, read-out: Vdss
[35] = Oral bioavailability in rat at 4 mg/kg; format: ADME, organism-based; settings: in vivo
[36] = Cmax in rat at 4 mg/kg, po; format: ADME, organism-based; set-up: dose 4 mg/kg, route oral; settings: in vivo
[37] = Fraction unbound in rat plasma; format: ADME, cell-free
[38] = Half life in rat microsomes; format: ADME, Microsome
[39] = Half life in cynomolgus monkey at 1 mg/kg, iv; format: ADME, organism-based, Macaca fascicularis; set-up: dose 1 mg/kg, route intravenous; settings: in vivo; how it was run: as §1
[40] = test system: Cynomolgus monkey; test: AUC in cynomolgus monkey at 4 mg/kg, po; format: ADME, organism-based, Macaca fascicularis, Plasma; set-up: dose 4 mg/kg, route oral; settings: in vivo; how it was run: as §1
[41] = Clearance in cynomolgus monkey at 1 mg/kg, iv and 4 mg/kg, po; format: ADME, organism-based, Macaca fascicularis; settings: in vivo; how it was run: as §1
[42] = Volume of distribution at steady state in cynomolgus monkey at 1 mg/kg, iv and 4 mg/kg, po; format: ADME, organism-based, Macaca fascicularis; settings: in vivo, read-out: Vdss; how it was run: as §1
[43] = Oral bioavailability in cynomolgus monkey at 4 mg/kg; format: ADME, organism-based, Macaca fascicularis; settings: in vivo; how it was run: as §1
[44] = Cmax in cynomolgus monkey at 4 mg/kg, po; format: ADME, organism-based, Macaca fascicularis; set-up: dose 4 mg/kg, route oral; settings: in vivo
[45] = Fraction unbound in cynomolgus monkey plasma; format: ADME, cell-free, Macaca fascicularis
[46] = Half life in cynomolgus monkey microsomes; format: ADME, Macaca fascicularis, Microsome
[47] = Elimination half life in human at 10 to 1000 mg; settings: in vivo, read-out: beta t1/2 (converted)
[48] = Plasma concentration in human at 300 mg after 24 hrs

- IC50 [1]: 4.2 nM
- EC50 [2]: 3.2 nM
- solubility thermodynamic [3]: 22 µM (≈ 20.6 µg/mL)
- solubility thermodynamic [4]: 1900 µM (≈ 1780 µg/mL)
- Papp A→B [5]: 6.6 ×10⁻⁶ cm/s
- Papp B→A [6]: 10 ×10⁻⁶ cm/s
- half-life [7]: 5.8 h
- AUC [8]: 38.3 µM·h
- clearance [9]: 0.5 mL/min/kg
- Vd [10]: 0.21 L/kg
- bioavailability [11]: 24%
SMILES: CC[C@@H]1C[C@]1(NC(=O)[C@@H]1C[C@@H](Oc2cc(-c3csc(NC(C)C)n3)nc3c(Cl)c(OCCN4CCOCC4(C)C)ccc23)CN1C(=O)[C@@H](NC(=O)O[C@@H]1C[C@@H]2C[C@@H]2C1)C(C)(C)C)C(=O)O

- IC50 [1]: 2.9 nM
- EC50 [2]: 3.8 nM
- solubility thermodynamic [3]: 59 µM (≈ 54.5 µg/mL)
- solubility thermodynamic [4]: > 100 µM
- Papp A→B [5]: 6.1 ×10⁻⁶ cm/s
- Papp B→A [6]: 30 ×10⁻⁶ cm/s
- half-life [7]: 2.1 h
- AUC [8]: 8.33 µM·h
- clearance [9]: 3.67 mL/min/kg
- Vd [10]: 0.66 L/kg
- bioavailability [11]: 45%
SMILES: CC[C@@H]1C[C@]1(NC(=O)[C@@H]1C[C@@H](Oc2cc(-c3csc(NC(C)C)n3)nc3c(Cl)c(OCCN4CC[C@@H](OC)C4)ccc23)CN1C(=O)[C@@H](NC(=O)O[C@@H]1C[C@@H]2C[C@@H]2C1)C(C)(C)C)C(=O)O

- IC50 [1]: 25 nM
- EC50 [2]: 7.5 nM
- solubility thermodynamic [3]: 80 µM (≈ 72.7 µg/mL)
- solubility thermodynamic [4]: > 100 µM
- Papp A→B [5]: 6.7 ×10⁻⁶ cm/s
- Papp B→A [6]: 20 ×10⁻⁶ cm/s
- half-life [7]: 3 h
- AUC [8]: 19.7 µM·h
- clearance [9]: 2.17 mL/min/kg
- Vd [10]: 0.39 L/kg
- bioavailability [11]: 32%
SMILES: CC[C@@H]1C[C@]1(NC(=O)[C@@H]1C[C@@H](Oc2cc(-c3csc(NC(C)C)n3)nc3c(Cl)c(OCCN4CCCCC4)ccc23)CN1C(=O)[C@@H](NC(=O)O[C@@H]1C[C@@H]2C[C@@H]2C1)C(C)(C)C)C(=O)O

- fraction unbound [12]: 0.026
- half-life [13]: > 6.58 h
- dose excreted [14]: 45%
- Selectivity ratio [15]: > 50000
- Selectivity ratio [16]: > 50000
- Selectivity ratio [17]: > 50000
- Selectivity ratio [18]: > 50000
- inhibition (INH) [19]: Not Active
- IC50 [21]: 34000 nM
- inhibition (INH) [21]: Dose-dependent effect
- IC50 [22]: 14900 nM
- inhibition (INH) [22]: Dose-dependent effect
- IC50 [23]: 12000 nM
- inhibition (INH) [23]: Dose-dependent effect
- IC50 [24]: 1400 nM
- IC50 [1]: 3.2 nM
- EC50 [2]: 2 nM
- solubility thermodynamic [3]: 38 µM (≈ 34.6 µg/mL)
- solubility thermodynamic [4]: 790 µM (≈ 719 µg/mL)
- Papp A→B [5]: 0.8 ×10⁻⁶ cm/s
- Papp B→A [6]: 8.2 ×10⁻⁶ cm/s
- half-life [7]: 4.2 h
- AUC [8]: 21.8 µM·h
- clearance [9]: 4.33 mL/min/kg
- Vd [10]: 1.15 L/kg
- bioavailability [11]: 142%
- Cmax [28]: 3940 nM
- fraction unbound [29]: 0.026
- half-life [30]: > 6.58 h
- half-life [31]: 0.62 h
- AUC [32]: 1.41 µM·h
- clearance [33]: 73.3 mL/min/kg
- Vd [34]: 2.3 L/kg
- bioavailability [35]: 62%
- Cmax [36]: 576 nM
- fraction unbound [37]: 0.011
- half-life [38]: > 6.58 h
- half-life [39]: 3.9 h
- AUC [40]: 13.1 µM·h
- clearance [41]: 4.83 mL/min/kg
- Vd [42]: 0.76 L/kg
- bioavailability [43]: 49%
- Cmax [44]: 3470 nM
- fraction unbound [45]: 0.016
- half-life [46]: 1.32 h
- half-life [47]: 12 h
- concentration at 24 h [48]: 400 nM
SMILES: CC[C@@H]1C[C@]1(NC(=O)[C@@H]1C[C@@H](Oc2cc(-c3csc(NC(C)C)n3)nc3c(Cl)c(OCCN4CCOCC4)ccc23)CN1C(=O)[C@@H](NC(=O)O[C@@H]1C[C@@H]2C[C@@H]2C1)C(C)(C)C)C(=O)O [VEDROPREVIR]
- inhibition (INH) [20]: Not Active
- Activity [25]: 0.88 log10IU/ml
- Activity [26]: 3.2 log10IU/ml
- Activity [27]: 3.6 log10IU/ml
